Data published in article PMC5333931 (ACS chemical neuroscience, 2016).

Columns and labels:
5-HT2A receptors [1] = target: T1, 5-HT2A receptors (Homo sapiens, UniProt P28223); test: [3H]ketanserin competition binding in HEK293 cell membrane preparations; settings: for fold lower binding affinity than risperidone (1): [3H]ketanserin, HEK293 membranes
5-HT2A receptors [2] = target: T1, 5-HT2A receptors; test: Intracellular Ca2+ release; assay type: cell-based
GIRK4* channel = target: T2, GIRK4* channel (Homo sapiens, UniProt P48544, S143T); test: TEVC, oocytes expressing GIRK4* alone versus GIRK4* and 5-HT2A receptors; assay type: cell-based; settings: 50 µM or higher; suggests direct inhibition of GIRK4* channel
T2 sequence (P48544 1-419 S143T): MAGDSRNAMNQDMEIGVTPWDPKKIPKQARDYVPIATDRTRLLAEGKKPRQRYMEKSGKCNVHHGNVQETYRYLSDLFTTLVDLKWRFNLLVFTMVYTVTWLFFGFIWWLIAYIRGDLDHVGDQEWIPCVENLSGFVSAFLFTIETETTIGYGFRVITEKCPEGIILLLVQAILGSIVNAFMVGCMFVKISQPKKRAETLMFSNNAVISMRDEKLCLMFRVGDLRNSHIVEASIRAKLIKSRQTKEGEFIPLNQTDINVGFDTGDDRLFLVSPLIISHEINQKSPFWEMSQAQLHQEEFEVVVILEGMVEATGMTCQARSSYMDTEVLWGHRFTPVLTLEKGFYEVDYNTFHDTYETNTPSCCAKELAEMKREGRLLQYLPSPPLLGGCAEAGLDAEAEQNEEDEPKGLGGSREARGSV

5-HT2A receptors [3] = target: T1, 5-HT2A receptors; assay type: cell-based; settings: 10 µM compound, 1 µM 5-HT, TEVC
5-HT2A receptors [4] = target: T1, 5-HT2A receptors; test: TEVC, compounds alone; assay type: cell-based
In short: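 Xenopus oocytes were injected with 2 ng 5-HT2A receptor plus 2 ng GIRK4* and held at 18 °C for 1–4 days. Basal GIRK4* current was taken per trace as the inward current difference with versus without 3 mM BaCl2. Read-out was current inhibition.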

5-HT2 receptor [5] = settings: 5-HT-induced inositol phosphate production; cited from earlier work
5-HT2 receptor [6] = settings: rats, drug discrimination; cited from earlier work

T1 sequence (P28223 whole entry): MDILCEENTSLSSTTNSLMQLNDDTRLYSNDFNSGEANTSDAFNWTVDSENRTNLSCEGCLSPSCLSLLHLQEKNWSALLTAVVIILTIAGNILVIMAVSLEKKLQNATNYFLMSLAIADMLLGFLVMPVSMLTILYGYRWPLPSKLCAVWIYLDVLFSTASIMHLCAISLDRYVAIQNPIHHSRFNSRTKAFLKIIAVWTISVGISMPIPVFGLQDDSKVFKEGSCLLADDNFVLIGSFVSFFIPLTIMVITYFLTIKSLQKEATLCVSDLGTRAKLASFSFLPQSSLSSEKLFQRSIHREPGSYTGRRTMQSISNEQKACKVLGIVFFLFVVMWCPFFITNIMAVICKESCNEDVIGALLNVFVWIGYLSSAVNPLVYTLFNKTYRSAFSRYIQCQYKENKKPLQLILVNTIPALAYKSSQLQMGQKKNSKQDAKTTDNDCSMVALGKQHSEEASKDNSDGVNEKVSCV

Row | Structure (SMILES) | Ki (5-HT2A receptors [1]) [µM] | IC50 (5-HT2A receptors [2]) [µM] | current inhibition in oocytes expressing GIRK4* alone versus GIRK4* and 5-HT2A receptors (GIRK4* channel) | antagonism of 5-HT responses at highest concentration tested (5-HT2A receptors [3]) | concentration yielding significant current inhibition by compound alone (5-HT2A receptors [4]; oocytes, no 5-HT) [µM] | binding affinity relative to risperidone (5-HT2A receptors [1]) | fold lower binding affinity than risperidone (1) (5-HT2A receptors [1]) | agonism of compound alone (5-HT2A receptors [4]; concentrations tested up to 50 µM) | antagonist action in vitro (5-HT2 receptor [5]) | antagonist action in vivo (5-HT2 receptor [6])
1 | Cl.O=C(CCCN1CCC(c2noc3cc(F)ccc23)CC1)N1CCCCC1 [compound 2, 4-(4-(6-Fluorobenzisoxazol-3-yl)piperidin-1-yl)-1-(piperidin-1-yl)butan-1-one Hydrochloride] | 0.0398 | 16.7 ± 1.39 | no significant differences |  |  |  |  |  |  | 
2 | Cl.Fc1ccc2c(C3CCN(CCCCN4CCCCC4)CC3)noc2c1 [compound 3] |  |  | no significant differences | no significant effects | ≥ 5 |  |  |  |  | 
3 | CN1CCC(c2noc3cc(F)ccc23)CC1.Cl [compound 4, 6-Fluoro-3-(1-methylpiperidin-4-yl)benzisoxazole Hydrochloride] |  | 7.4 ± 1.45 |  | significant inhibition |  | half that of risperidone | 2- to 8 fold |  |  | 
4 | Fc1ccc2c(C3CCNCC3)noc2c1 [compound 5, 6-fluoro-3-(piperidin-4-yl)benzisoxazole] |  | 20.1 ± 2.24 |  | significant inhibition |  |  | 13.5 fold | did not exhibit significant agonism | potent 5-HT2 receptor antagonist | potent 5-HT2 receptor antagonist
